Active and inactive are the calls of the source.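 Rule for the calls, unless noted: active = inhibition at or above 50% at 10 µM; inactive = inhibition below 50%.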
Experiments:
[1] = inhibitors of TNFa-induced NFkB p65 translocation, primary screen, imaging, HUVEC, MLSMR starter and 10KST1 sets (AID 438;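 active = inhibition above 20% together with a positive visual image hit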;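 note: compound added about 3h40 before a 20 min TNFalpha stimulation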;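 for inhibition: signal is the nuclear over cytoplasmic p65 intensity ratio per well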); details: HUVEC TNFa-induced p65 nuclear translocation; cell count: measured here: nuclei count (cytotoxicity indicator), at 2.08 µM; inhibition: at 2 µM, stronger effect = higher value, 0% TNFa-plus-vehicle, 100% no-TNFa wells
[2] = reduction of polyQ htt aggregates in cells – imaging, exon1htt(103Q)mCFP cells, high-content imaging, primary screen (AID 483;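 active = visual image review flags a hit and inhibition of aggregation exceeds 20%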;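 note: compound exposure lasted 3 days before fixation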;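 for nuclei count: percent of the per-plate median nuclei count of sample wells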); details: exon1htt(103Q)mCFP cell line, aggregate imaging, at 2 µM; inhibition of aggregation: stronger effect = higher value; nuclei count: measured here: cell count, toxicity
[3] = endothelial E-selectin expression blockers – imaging, HUVEC, immunofluorescence, MLSMR starter and 10KST1 sets, primary screen (AID 487;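 active = visually confirmed hit in the image check and inhibition above 20%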;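 for inhibition: signal is fraction of cell area covered by stained E-selectin grains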;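 for nuclei count: 100% = median nuclei count of all wells on the same plate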); details: HUVEC TNFalpha-induced E-selectin immunofluorescence imaging, at 2 µM; inhibition: stronger effect = higher value; nuclei count: measured here: cell number, toxicity
[4] = biological target: Voltage-gated potassium channel subunit beta-2 (Rattus norvegicus) (UniProt P62483); assay: inhibitors of rat Kvbeta2 reductase activity – biochemical, NADPH fluorescence, primary screen (AID 622;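 active = fluorescence slope higher than the sample average by over 3 SD, cut at about -0.22 in these data, passing the limit was not always enough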;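 note: slope of raw intensity against log time taken from 70 to 1610 s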); details: recombinant KvBeta, 4-cyanobenzaldehyde reduction, at 10 µM, stronger effect = higher value
[5] = biological target: Voltage-gated potassium channel subunit beta-2 (Rattus norvegicus) (UniProt P62483); assay: enhancers of rat Kvbeta2 NADPH turnover – biochemical, NADPH fluorescence, primary screen (AID 623;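 active = NADPH fluorescence slope more negative than the mean of all samples by about 3 SD, 99.7% confidence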;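 note: fluorescence intensity change per second fitted from 20 to 320 s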); details: Recombinant KvBeta, NADPH fluorescence decrease slope, 10 min; at 10 µM; stronger effect = lower value
[6] = biological target: Muscarinic acetylcholine receptor M4 (Homo sapiens) (UniProt P08173); assay: M4-linked GIRK flux change, two-sided – cell-based, HEK293 M4/GIRK, thallium flux, BTC-AM, M4 allosteric agonist project, primary screen (AID 625;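 active = fluorescence slope after compound addition differing from the mean of all tested samples at 99.7% confidence, mostly higher but some lower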;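 note: thallium influx through GIRK channels coupled to M4 in HEK293 cells with BTC-AM dye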); details: at 10 µM, actives lie on both sides
Method in brief: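 Assay system: HEK293 cells with M4 receptor and GIRK channels / Controls: carbachol and DMSO controls / Schedule: 1 h dye loading, 2 min kinetic read / Technique: kinetic fluorescence with BTC-AM dye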

[7] = blockers of RIG-like receptor reporter activation – cell-based, Sendai virus stimulus, luciferase, 10K MLSCN set, TLR/RLR signaling modifier project, primary screen (AID 602276); details: HEK293 RL24 IRF3 luciferase reporter, at 10 µM, stronger effect = higher value;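 note: firefly luciferase from ISG56 promoter only with Renilla not read in this screen; 0% = Sendai virus plus DMSO and 100% = medium plus DMSO without virus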
[8] = TLR3 IRF3 reporter activation blockers – cell-based, poly I:C stimulus, luciferase, 10K MLSCN set, primary screen (AID 602277;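 active = inhibition of the reporter signal at or above 50%; inactive = inhibition below 50%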); details: HEK293-TLR3 RL24 IRF3 luciferase reporter, at 10 µM, stronger effect = higher value

Sequence of Muscarinic acetylcholine receptor M4 (Homo sapiens) (P08173 whole entry, looked up): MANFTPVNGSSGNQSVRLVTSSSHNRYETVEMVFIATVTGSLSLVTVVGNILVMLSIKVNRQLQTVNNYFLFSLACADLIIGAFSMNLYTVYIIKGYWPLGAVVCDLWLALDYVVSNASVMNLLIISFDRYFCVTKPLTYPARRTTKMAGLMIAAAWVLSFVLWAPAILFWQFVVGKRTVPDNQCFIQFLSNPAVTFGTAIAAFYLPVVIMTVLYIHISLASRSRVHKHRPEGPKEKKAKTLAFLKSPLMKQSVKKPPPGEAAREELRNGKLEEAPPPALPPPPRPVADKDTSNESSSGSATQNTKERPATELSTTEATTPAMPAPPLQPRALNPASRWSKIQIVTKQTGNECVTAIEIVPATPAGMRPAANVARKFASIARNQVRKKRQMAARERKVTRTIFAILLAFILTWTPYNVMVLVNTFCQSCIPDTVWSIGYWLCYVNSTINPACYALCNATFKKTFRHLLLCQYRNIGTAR
Sequence of Voltage-gated potassium channel subunit beta-2 (Rattus norvegicus) (P62483 whole entry, looked up): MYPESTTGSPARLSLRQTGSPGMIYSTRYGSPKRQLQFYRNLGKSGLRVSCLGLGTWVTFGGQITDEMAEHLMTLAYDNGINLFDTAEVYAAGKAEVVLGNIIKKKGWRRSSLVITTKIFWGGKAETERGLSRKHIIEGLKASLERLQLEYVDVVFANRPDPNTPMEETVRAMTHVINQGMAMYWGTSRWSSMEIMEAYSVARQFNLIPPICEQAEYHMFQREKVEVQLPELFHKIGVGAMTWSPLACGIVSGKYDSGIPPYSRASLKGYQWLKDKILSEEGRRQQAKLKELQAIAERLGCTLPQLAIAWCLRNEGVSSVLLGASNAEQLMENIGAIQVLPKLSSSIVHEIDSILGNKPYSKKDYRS

SMILES | cell count [1] | inhibition [1] | inhibition of aggregation [2] | nuclei count [2] [%] | inhibition [3] | nuclei count [3] [%] | fluorescence slope [4] | NADPH fluorescence slope [5] | fluorescence slope [6] | inhibition [7] | inhibition [8]
CSc1nnc(-c2nnc(SC)n2-c2ccccc2)n1-c1ccccc1 | 879 | -9.3% (inactive) | -8% (inactive) | 109 | -143% (inactive) | 123 | -0.532 (inactive) | -2.1e-05 (inactive) | 0.00464 (inactive) | 9.27% (inactive) | 27.2% (inactive)
Cc1nc(SCC(=O)NCc2ccco2)c2c(C)c(C)sc2n1 | 709 | -4% (inactive) | 15.2% (inactive) | 85.7 | -4.2% (inactive) | 112 | -0.558 (inactive) | -3.9e-05 (inactive) | 0.00596 (inactive) | 17.4% (inactive) | 17.9% (inactive)
Nc1nc(CSCc2ccccc2)nc(N2CCOCC2)n1 | 685 | 0.8% (inactive) | -6.3% (inactive) | 95.4 | 17.1% (inactive) | 104 | -0.262 (inactive) | -1.3e-05 (inactive) | 0.0049 (inactive) | -22.6% (inactive) | -81.5% (inactive)
COc1cccc(CN(C(=O)c2cc3ccccc3oc2=O)C2CC2)c1 | 459 | -6.2% (inactive) | -16% (inactive) | 108 | -52.3% (inactive) | 137 | -0.51 (inactive) | -2.3e-05 (inactive) | 0.00464 (inactive) | -43.3% (inactive) | -136% (inactive)
CCOC(=O)N1CCN(C(=O)c2ccc3nc4cc(Cl)ccc4c(=O)n3c2)CC1 | 726 | -8.8% (inactive) | -19.4% (inactive) | 118 | 17.6% (inactive) | 118 | -0.0121 (inactive) | 2.7e-06 (inactive) | 0.00404 (inactive) | 6.58% (inactive) | 6.7% (inactive)
O=C(O)c1ccc(-n2nc(C(F)(F)F)c3c2-c2ccoc2CC3)cc1 | 609 | -5.9% (inactive) | 5.8% (inactive) | 96.1 | -24.4% (inactive) | 90.9 | -0.492 (inactive) | 2.6e-05 (inactive) | 0.00488 (inactive) | 3.92% (inactive) | -5.27% (inactive)
COc1ccccc1N1CCN(C(=O)C2CC=CCC2C(=O)O)CC1 (stereo not drawn) | 444 | -1.8% (inactive) | -7.5% (inactive) | 87.8 | 24.2% (inactive) | 44.5 | -0.454 (inactive) | -1.2e-05 (inactive) | 0.00504 (inactive) | 18.1% (inactive) | 16.3% (inactive)
COCCn1c(=O)[nH]c2cc(C(=O)N3CCN(c4ccccc4OC)CC3)ccc2c1=O | 806 | -7.9% (inactive) | 5.5% (inactive) | 102 | -28.7% (inactive) | 117 | -0.44 (inactive) | 9.4e-06 (inactive) | 0.00559 (inactive) | 10.5% (inactive) | 12.4% (inactive)
Cc1ccccc1-c1nc(CN2CCC(C(=O)NCCCN3CCCC3)CC2)c(C)o1 | 223 | 0% (inactive) | -91.5% (inactive) | 101 | 25.4% (inactive) | 94.2 | -0.553 (inactive) | 7.2e-05 (inactive) | 0.00435 (inactive) | -136% (inactive) | 56.5% (active)
CCC(C)(C)NC(=O)C(OC(=O)c1ccco1)c1ccccc1OC (stereo not drawn) | 610 | -6.2% (inactive) | 11% (inactive) | 87.5 | -4.1% (inactive) | 107 | -0.248 (inactive) | 3.7e-06 (inactive) | 0.00739 (inactive) | 0.26% (inactive) | 8.58% (inactive)
CCCn1c2ccccc2c2nnc(SCC(=O)Nc3ncccn3)nc21 | 696 | -4.4% (inactive) | -41% (inactive) | 53.5 | -10.4% (inactive) | 98.8 | -0.551 (inactive) | -1.7e-05 (inactive) | 0.00402 (inactive) | 12.2% (inactive) | 21.2% (inactive)
O=C(Cn1ccc2ccccc2c1=O)NCCC(=O)N1CCN(C(=O)c2ccco2)CC1 | 397 | -14.1% (inactive) | 11.3% (inactive) | 98.1 | 9.4% (inactive) | 97.8 | -0.503 (inactive) | 0.000132 (inactive) | 0.00733 (inactive) | -0.7% (inactive) | 6.13% (inactive)
Cc1cc(Cl)ccc1OCCCC(=O)N1CCOCC1 | 571 | -1.5% (inactive) | -0.1% (inactive) | 94.9 | -29.2% (inactive) | 112 | -0.503 (inactive) | -0.000205 (inactive) | 0.00464 (inactive) | -29.3% (inactive) | -72.8% (inactive)
CCCN1CCN(C(=O)c2cn(CC(C)C)c(=O)c3cc(OC)c(OC)cc23)CC1 | 566 | -25.1% (inactive) | -3.2% (inactive) | 113 | -9.9% (inactive) | 105 | -0.441 (inactive) | -4.3e-05 (inactive) | 0.00598 (inactive) | 15.6% (inactive) | 20.6% (inactive)
CC(C)Oc1ccc(-c2nn(-c3ccccc3)cc2/C=c2\sc3ncnn3c2=O)cc1 | 335 | -4.6% (inactive) | 5.1% (inactive) | 88.3 | -335% (inactive) | 114 | -0.279 (inactive) | 1e-05 (inactive) | 0.00832 (inactive) | -16.4% (inactive) | -14.6% (inactive)
O=C1CC(c2ccccc2)CC(O)=C1C=NCCCN1CCOCC1 (stereo not drawn) | 307 | 3.9% (inactive) | 22.3% (inactive) | 88.8 | 49.8% (inactive) | 69.3 | -0.466 (inactive) | -4e-06 (inactive) | 0.00557 (inactive) | 7.43% (inactive) | 9.1% (inactive)
CCOC(=O)N1CCN(C(=O)C2CC(=O)N(Cc3ccc(OC)cc3)C2)CC1 (stereo not drawn) | 607 | -14.6% (inactive) | -1.6% (inactive) | 112 | -28.6% (inactive) | 111 | -0.566 (inactive) | -1e-05 (inactive) | 0.0052 (inactive) | 13.3% (inactive) | 18.5% (inactive)
COc1ccc(/C=N/n2c(=O)[nH]c3c([nH]c4ccc(C)cc43)c2=O)cc1CN1CCOCC1 | 643 | 2.6% (inactive) | 16.8% (inactive) | 74.3 | 4.3% (inactive) | 98.4 | -0.407 (inactive) | -0.000488 (inactive) | 0.00369 (inactive) | -0.771% (inactive) | 11.2% (inactive)
Cc1nc(NC2=NCN(CCc3ccccc3)CN2)nc2c(C)cccc12 | 428 | 46.4% (active) | -2.2% (inactive) | 79.5 | -18.7% (inactive) | 104 | -0.457 (inactive) | -1.3e-05 (inactive) | 0.0048 (inactive) | 27.7% (inactive) | 28.3% (inactive)
COc1cc(S(=O)(=O)NC2CCCCC2)ccc1Cl | 405 | 7.6% (inactive) | 4.9% (inactive) | 89 | 3.8% (inactive) | 94.9 | -0.417 (inactive) | 4.1e-05 (inactive) | 0.00482 (inactive) | 16.6% (inactive) | 31.9% (inactive)
CSc1cccc(NC(=O)C2CCCN2S(=O)(=O)c2ccc3c(c2)CCC(=O)N3)c1 (stereo not drawn) | 571 | -6.9% (inactive) | -43.4% (inactive) | 99.9 | -72.3% (inactive) | 108 | -0.456 (inactive) | 4.1e-06 (inactive) | 0.00486 (inactive) | 4.83% (inactive) | 8.19% (inactive)
CCCOc1ccc([C@@H]2C3CN(C(=O)OCC)CC=C3C(C#N)=C(N)C2(C#N)C#N)cc1OC (stereo partly drawn) | 743 | -23.3% (inactive) | 14.7% (inactive) | 102 | -44.9% (inactive) | 112 | -0.237 (inactive) | -2.5e-05 (inactive) | 0.00528 (inactive) | 11% (inactive) | -2.37% (inactive)
Cc1ccc(S(=O)(=O)N2CCOCC2)cc1C(=O)Nc1ccccn1 | 542 | -49% (inactive) | -23.1% (inactive) | 106 | -75.1% (inactive) | 111 | -0.346 (inactive) | -3.9e-05 (inactive) | 0.00587 (inactive) | 7.52% (inactive) | 12% (inactive)
CC1CCN(C(=O)c2cc(-c3ccc(Cl)c(Cl)c3)on2)CC1 | 435 | 0.9% (inactive) | 4.2% (inactive) | 94 | 6.5% (inactive) | 91.7 | -0.449 (inactive) | -3.4e-05 (inactive) | 0.00453 (inactive) | -41% (inactive) | -89% (inactive)
CCn1c(=O)cc(OCC(=O)Nc2cc(C)ccn2)c2ccccc21 | 300 | -0.6% (inactive) | -7.1% (inactive) | 101 | -11.5% (inactive) | 126 | -0.537 (inactive) | -5.7e-06 (inactive) | 0.00495 (inactive) | 13.4% (inactive) | 21.3% (inactive)
Cc1[nH]nc2c1C1(CCN(C(=O)c3ccccc3)CC1)C(C#N)=C(N)O2 | 316 | -17% (inactive) | 22.6% (inactive) | 74.8 | 23.5% (inactive) | 114 | -0.598 (inactive) | -2.2e-06 (inactive) | 0.00593 (inactive) | 26.8% (inactive) | 32.8% (inactive)
O=C(N1CCN(Cc2ccccc2)CC1)C12CC3CC(CC(C3)C1)C2 | 530 | -4.3% (inactive) | 2% (inactive) | 88.3 | -15.4% (inactive) | 92.7 | -0.327 (inactive) | -4.6e-05 (inactive) | 0.00533 (inactive) | 17% (inactive) | 8.52% (inactive)
CC(=O)c1c(C)[nH]c(C(=O)Nc2ccc3c(c2)OCCO3)c1C | 402 | -3.5% (inactive) | -4.8% (inactive) | 115 | -18.4% (inactive) | 114 | -0.596 (inactive) | 6.7e-06 (inactive) | 0.00406 (inactive) | -15.9% (inactive) | -58% (inactive)

Source: PubChem BioAssay
